5HT1a antag – blocks the human serotonin 5-HT1a receptor; P08908; CHO 5-HT1a Ga15 NFAT-bla reporter, antagonist mode; inhibition, % at 10 µM; 62,000 compounds, 0.68% hits;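 active = inhibition above the mean of all tested compounds plus 3 SD, cut at about 43% in these data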;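 also: receptor stimulated by 5-CT agonist at 100 nM near EC80; beta-lactamase reporter measured by ratiometric fluorescence of a cleavable substrate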
HTR1A agonist – agonists of human 5-HT1a serotonin receptor; P08908; CHO 5-HT1a Ga15 NFAT-bla reporter, FRET ratio; 0% basal, 100% maximal reference agonist; activation, % at 10 µM; 65,000 compounds, 0.56% hits; AID 567;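 active = activation above the screen-wide mean activation plus 3 SD, cut at about 19% in these data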;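 also: 0% = DMSO wells and 100% = 5-CT at EC100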
HEK293 NFkB inh – lowers PMA/ionomycin-induced NF-kB signal in HEK293 cells; HEK-293 NF-kB luciferase reporter, luminescence; inhibition, % at 3 µM; 62,000 compounds, 0.21% hits;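 active = inhibition above the mean of all tested compounds plus 3 SD, cut at about 40% in these data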;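 also: 0% = stimulated DMSO wells and 100% = 10 µM reference inhibitor 5653914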
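Timing: 1 h pretreatment, 16 h stimulation, 37 °C; system: HEK-293 cells with stable firefly luciferase reporter driven by four HIV NF-kB elements; doses: 3 µM once, 0.30% DMSO; measured by: luciferase luminescence; control set: DMSO and 10 µM reference inhibitor; repeats: single test; reagent: PMA plus ionomycin mix as NF-kB-activating stimulus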
HTR1E antagonist – 5-HT1E (human) receptor antagonism; P28566; CHO 5-HT1E Ga15 NFAT-bla reporter, FRET, antagonist; inhibition, % at 6 µM; 65,000 compounds, 0.99% hits; AID 571;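 active = inhibition above a set limit, the mean inhibition across every tested compound plus 3 SD, cut at about 29% in these data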;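 also: signal is the 460 over 535 nm emission ratio of beta-lactamase substrate; 0% = agonist plus DMSO wells and 100% = wells without agonist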
Target sequence (P28566 whole entry, looked up): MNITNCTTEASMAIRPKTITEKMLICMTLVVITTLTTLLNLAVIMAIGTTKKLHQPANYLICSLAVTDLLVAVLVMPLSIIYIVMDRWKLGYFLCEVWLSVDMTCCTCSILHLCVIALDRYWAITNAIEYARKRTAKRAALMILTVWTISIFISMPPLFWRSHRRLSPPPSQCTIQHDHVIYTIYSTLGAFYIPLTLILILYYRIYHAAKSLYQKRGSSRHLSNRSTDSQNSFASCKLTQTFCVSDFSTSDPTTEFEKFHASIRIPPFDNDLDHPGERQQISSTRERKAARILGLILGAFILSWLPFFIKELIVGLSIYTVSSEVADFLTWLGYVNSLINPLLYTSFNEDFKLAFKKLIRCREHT
5HT1E ag – activates the human 5-HT1E serotonin receptor; P28566; CHO 5-HT1E Ga15 NFAT-bla reporter, FRET; 0% DMSO wells, 100% control agonist wells; activation, % at 6 µM; 65,000 compounds, 0.69% hits;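 active = activation above a set limit, the screen-wide mean activation plus 3 SD, cut at about 8.5% in these data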;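 also: 100% = positive control agonist at 1 µM giving full maximal response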
* = called active by the depositor; . = no result given. In the library only some 2.6% were active in any assay of this set; here they are far more common.

SMILES | 5HT1a antag | HTR1A agonist | HEK293 NFkB inh | HTR1E antagonist | 5HT1E ag
COc1ccc(OC)c(NC(=O)CSCc2cnn(-c3ccccc3)c2-n2cccc2)c1 | 57.4* | -2.5 | 20.3 | 9.1 | -0.1
CN(C)Cc1cc(C(C)(C)c2cc(CN(C)C)c(O)c(CN(C)C)c2)cc(CN(C)C)c1O | -9.9 | 74.6* | 13.5 | -10.5 | 0.5
CCOC(=O)c1cc2sccc2n1CC(=O)N1CCc2ccccc21 | 24.8 | -0.6 | 14.3 | 43.9* | 0.8
O=c1[nH]cnc2cc(Cl)ccc12 | 5.2 | 50.3* | 15.5 | 1.1 | -1.5
CCOC(=O)c1sc(Nc2nc3c(OC)cccc3s2)nc1C | -19.6 | 27.9* | -4.1 | -5.7 | 13.4*
CC(C)c1nnc(N2C(=O)c3oc4ccccc4c(=O)c3C2c2ccco2)s1 (configuration not stated) | 3.9 | 2.1 | 17.0 | 13.2 | -0.5
Nc1c(NCc2ccccc2F)c(=O)[nH]c(=O)n1Cc1ccccc1 | 4.1 | 81.1* | 14.5 | 9.1 | -1.7
COC(=O)c1[nH]c2cc(OC)c(OC)cc2c1NC(=O)CN1CCN(Cc2ccccc2)CC1 | 6.6 | 0.7 | -8.9 | 38.7* | -0.3
N#CC1=C(N)Oc2n[nH]c(-c3ccccc3)c2C1c1cccc(OC(=O)N2CCOCC2)c1 (configuration not stated) | 9.3 | -0.3 | 20.3 | 13.5 | 11.3*
Cc1nn(-c2ccccc2)c(Cl)c1C1C(C#N)=C(N)Oc2n[nH]c(C)c21 (configuration not stated) | 11.1 | 1.6 | 44.5* | 10.0 | 0.0
CCOC(=O)C1=C(C)OC(N)=C(C#N)C1c1c(C)nn(-c2ccccc2)c1Cl (configuration not stated) | 1.3 | -3.0 | 17.5 | 7.0 | -0.6
COc1cccc(Cn2c(-c3nonc3N)nc3ccccc32)c1 | 46.0* | -2.0 | 11.7 | 39.0* | -0.3
CC1(C)Cc2c(c(N3CCOCC3)nc3snc(Br)c23)CO1 | . | 1.7 | . | 24.0 | -0.6
CCOC(=O)c1ccc(NC(=O)Cn2cccc2)cc1 | 7.3 | -1.8 | 13.4 | -2.2 | 25.9*
CC1=C(C(=O)OCC(C)C)C(c2cccc(F)c2)N2C(=O)C(C)SC2=N1 (configuration not stated) | 5.2 | 0.1 | 0.6 | 12.0 | 14.4*
N=c1c(C(=O)NCc2ccc(F)cc2)cc2c(=O)n3ccccc3nc2n1CCCN1CCOCC1 | -8.6 | 31.3* | 24.5 | -5.0 | 3.9
CCOC(=O)c1[nH]c2c(c1C)C(=O)CC(c1ccc(F)cc1)C2 (configuration not stated) | 16.4 | 1.8 | 39.7 | 57.7* | 0.4
CCOc1ccc(C(=O)N2CCCN(C(=O)c3ccc(OCC)cc3)CC2)cc1 | -7.3 | -1.7 | 4.9 | 10.2 | 0.1
Cc1ccc(-c2nc(-c3ccccn3)no2)cc1Cl | 24.4 | -0.9 | 30.5 | 12.3 | -0.4
COc1ccc2c(c1)c(=O)cc(C)n2CC(=O)NCc1ccco1 | 1.7 | -2.9 | 14.8 | -6.6 | 0.3
Cc1nn(-c2ccccn2)c2c1C(c1ccsc1)C1=C(CCCC1=O)N2 (configuration not stated) | -6.4 | 2.2 | 9.9 | 35.4* | -0.3
N=c1c2c(-c3ccccc3)c(-c3ccccc3)n(Cc3ccccc3)c2ncn1CCCn1ccnc1 | . | 2.4 | . | -15.7 | 0.1
CCCCCC(=O)N(O)C1CC(=O)N(c2ccccc2)C1=O (configuration not stated) | 2.8 | -4.4 | 6.7 | 11.7 | 0.5
COc1ccc(C(C)C)cc1S(=O)(=O)NCc1ccccn1 | -0.3 | -1.4 | 1.4 | -8.5 | -1.1
Cc1cc(N)n(-c2nc(-c3cccnc3)nc3ccccc23)n1 | 9.9 | 0.3 | 15.2 | 2.0 | -0.2
SMILES | 5HT1a antag | HTR1A agonist | HEK293 NFkB inh | HTR1E antagonist | 5HT1E ag
CCOC(=O)N1CCC(NC(=O)c2ccc(CS(=O)(=O)c3ccccc3C)o2)CC1 | 5.0 | 38.6* | 16.6 | -6.5 | 1.5
CCCCOc1ccccc1NC(=O)Cn1c(-c2nonc2N)nc2ccccc21 | 62.5* | -2.6 | 37.9 | 71.1* | 2.6
O=C(Nc1nc(-c2cc(Cl)sc2Cl)cs1)c1cccs1 | 49.1* | 279.4* | 5.2 | -1.2 | 1.1
Cc1nn(-c2ccccc2)c2sc(C(=O)O)cc12 | 6.2 | 1.0 | 6.1 | 6.8 | 0.3
CCOC(=O)/N=C(/NC(=O)Nc1ccc(C(=O)OCC)cc1)OC | -5.3 | 1.0 | -7.8 | 13.1 | 9.3*
CCOc1cc(S(=O)(=O)NCc2ccccn2)c(C)cc1C | 2.5 | 53.5* | 21.4 | 4.6 | 0.0
CCOc1ccc(OCc2cccc(C(=O)N3CCOCC3)c2)cc1 | 1.1 | 0.0 | 50.5* | 0.9 | -0.3
O=C(Nc1ccc(-c2nc3ncccc3o2)cc1)c1ccco1 | 9.6 | 0.4 | -35.0 | -10.6 | -1.1
Cn1c(SC2=CS(=O)(=O)c3ccccc32)nc2ccccc21 | 74.3* | 0.3 | 6.3 | 50.1* | 0.7
O=c1[nH]cnc2cc(-c3ccccc3)sc12 | . | -1.5 | . | 8.2 | 0.0
Cn1cc(/C(Cc2ccccc2)=N\O)c2ccccc21 | 30.7 | -5.0 | 9.4 | 0.2 | 56.6*
O=C(c1ccco1)N1CCN(C(=O)C2CCCO2)CC1 (configuration not stated) | -4.7 | -1.5 | -3.2 | 1.4 | -0.2
c1ccc(-c2csc(Nc3cccnc3)n2)nc1 | 28.8 | 0.4 | -4.0 | 3.3 | -0.2
CCN(CCCc1ccccc1)CCCc1ccccc1 | . | 0.4 | . | 4.7 | 30.8*
COc1cc2c(cc1OC)CN(Cc1cccs1)CC2 | 3.6 | -2.0 | 1.1 | -0.2 | 13.2*
CCOC(=O)c1[nH]c(C)c(C(=O)N2CCc3ccccc32)c1C | 51.2* | -3.1 | 20.8 | 76.7* | -1.0
CCC(C)[C@@H](NC(=O)OC(C)(C)C)c1nnc(S(=O)(=O)Cc2cccc(C)c2)o1 (some centres not stated) | 50.8* | 3.9 | -2.2 | -3.5 | 2.5
CCCOC(=O)c1[nH]c2c(c1C)C(=O)CC(c1ccc(OC)c(OC)c1)C2 (configuration not stated) | 4.8 | -4.1 | 21.1 | 20.5 | -0.5
Cc1ccc(C(=O)N2CCCC(c3nc4c(nnn4Cc4ccccc4)c(=O)[nH]3)C2)cc1 (configuration not stated) | 4.5 | 21.4* | 3.0 | 8.3 | -0.1
COc1ccc2nc(NCCO)[nH]c2c1 | -6.4 | -1.2 | 5.6 | -6.2 | 0.5
O=C(NC1(C(F)(F)F)C(=O)Nc2c1c(=O)[nH]c(=O)n2Cc1ccco1)C1CC1 (configuration not stated) | 7.9 | -0.9 | 18.4 | -3.9 | -1.0
Cc1cc(C)nc(Nc2nc(=O)c3ccccc3s2)n1 | 61.8* | 0.6 | 2.5 | -15.2 | 0.8
COc1cccc(N2CCN(c3ncnc4c3cnn4-c3ccc(C)cc3C)CC2)c1 | 47.6* | 3.4 | 34.2 | 69.1* | 2.9
Cn1c(Cl)nc2ccccc21 | 16.0 | -2.6 | 1.7 | 4.3 | 6.7
Cn1c(=O)n(CCN2CCOCC2)c(=O)c2c1nc1n2CCN1c1ccccc1 | 9.2 | -1.5 | 3.3 | 4.4 | 0.8
Cc1c(NC(=O)NCCN2C(=O)C3C4C=CC(C4)C3C2=O)c(=O)n(-c2ccccc2)n1C (configuration not stated) | 3.5 | -1.8 | 14.0 | -14.6 | 0.2

Assay outcomes (PubChem BioAssay)
